From paper PMC4629109 (Acta Pharmaceutica Sinica. B, 2014)
In brackets after ≈: the same amount, converted by molar mass.

Assays:
[1] = Transport across hRMECs monolayer cells; type: in vitro ADME; conditions: human
How it was run: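 hRMEC monolayers were grown on 24-well 0.4 μm polycarbonate Transwells and used at TEER 200 Ω. After rinsing, 100 μmol/L compound in 37 °C HBSS was added apically. Basolateral samples were taken at 30, 60, 120, 240 and 360 min with replacement and analysed by HPLC (UV 230 nm). Papp=(ΔQ/Δt)/(A×C0), with A 0.33 cm², n=3. The ratio is Papp test/Papp fluorescein; a competition set used 24 h pre-incubation with 10 mmol/L taurine in both chambers.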

[2] = Transport across ARPE-19 monolayer cells; type: in vitro ADME; conditions: human
How it was run: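 ARPE-19 cells were seeded at 2.5×10⁵ cells/insert on 12-well 0.4 μm polycarbonate Transwells and used once TEER reached 150 Ω. After two HBSS rinses, 100 μmol/L compound in 37 °C HBSS was added apically. Basolateral samples were taken at 30, 60, 120, 240 and 360 min with replacement and analysed by HPLC. Papp=(ΔQ/Δt)/(A×C0), with A 1.12 cm², n=3. The ratio is Papp test/Papp fluorescein; a competition set used 24 h pre-incubation with 10 mmol/L taurine.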

Solubility study = type: physicochemical; conditions: doubly distilled water, 25 °C, thermodynamic from solid
How it was run: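 Excess solid was placed in doubly distilled water and shaken at 100 times/min at 25 °C for 24 h. It then stood a further 24 h at 25 °C and was centrifuged. The supernatant was assayed by HPLC on a Polar-RP column at 35 °C, with UV at 230 nm and pH 2.5 phosphate buffer/acetonitrile.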

hRMECs = experiment: Cellular internalization by confocal scanning microscopy; type: cell-based, human; conditions: 100 μmol/L, 37 °C
How it was run: (§1)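 Cells were seeded on confocal dishes at 5×10³ cells/well and grown 24 h at 37 °C. They were then exposed to 100 μmol/L test compound or fluorescein for 2 h or 6 h, and washed three times with HBSS. Intracellular fluorescence was imaged by laser scanning confocal microscopy, with excitation at 488 nm for fluorescein and 405 nm for the conjugate.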

ARPE-19 = experiment: as above; type: cell-based; conditions: ARPE-19, 100 μmol/L, 37 °C
How it was run: as §1

[3] = n-octanol/water partition coefficient, shake flask method; type: physicochemical
How it was run: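 Shake-flask method: n-octanol and water were mutually presaturated (24 h shaking, 4000 rpm 10 min). The compound was dissolved in water-saturated octanol and mixed with an equal volume of octanol-saturated water. The mixture was shaken at 100 times/min at 25 °C for 24 h and centrifuged at 4000 rpm for 10 min. Both phases were diluted and quantified by HPLC (UV 230 nm), and P was calculated as C(oil)/C(water).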

Papp at 360 min, 100 μmol/L [1]: 7.23 ± 0.92 ×10⁻⁶ cm/s
Papp at 360 min, 100 μmol/L [2]: 5.56 ± 0.8 ×10⁻⁶ cm/s
solubility at 24 h (Solubility study): 6.75 µg/mL (≈ 20.3 µM)
intracellular fluorescence (cellular uptake) (hRMECs; 2 h): strong fluorescence
intracellular fluorescence (cellular retention) (hRMECs; 6 h): almost no fluorescein was observed
intracellular fluorescence (cellular uptake) (ARPE-19; 2 h): strong fluorescence
intracellular fluorescence (cellular retention) (ARPE-19; 6 h): almost no fluorescein was observed
logP at 24 h [3]: 1.55
SMILES: O=C1OC2(c3ccc(O)cc3Oc3cc(O)ccc32)c2ccccc21 [Fluorescein]
